Test results taken from ChEMBL document CHEMBL3259573, “Optimization of 2-(3-(arylalkyl amino carbonyl) phenyl)-3-(2-methoxyphenyl)-4-thiazolidinone derivatives as potent antitumor growth and metastasis agents” (Eur J Med Chem, 2014).
Calls of active or inactive are those of the source. No cut-off for these calls is given here.

How the values were obtained:
MDA-MB-231 [1] = test: Antiproliferative activity against human MDA-MB-231 cells after 48 hrs by sulforhodamine B assay; format: functional, cell-based; conditions: MDA-MB-231, 48 h
Outline: (§1)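 Cells kept in RPMI 1640 at 37 °C, 5% CO₂, and seeded 24 h before treatment, with DMSO as control. After 48 h, fixed with cold 50% TCA 1 h at 4 °C and stained with 0.4% SRB in 1% acetic acid for 10 min. Washed five times with 1% acetic acid, dye solubilized in 10 mM Tris base, OD read at 515 nm.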

A549 [2] = test: Antiproliferative activity against human A549 cells after 48 hrs by sulforhodamine B assay; format: functional, cell-based; conditions: A549, 48 h; outline: as §1
MDA-MB-231 [3] = test: Antimetastatic activity against human MDA-MB-231 cells assessed as inhibition of cell migration after 24 hrs by wound healing assay; format: functional, cell-based; conditions: for IC50: MDA-MB-231, 24 h
Outline: (§2)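 Cells grown at 37 °C in complete RPMI 1640 to 80–90% confluence, then serum-starved 12 h. Monolayer scraped with pipette tip, washed twice with PBS, refed complete RPMI 1640 with compound (0.5 or 0.05 uM per legend). Incubated 24 h at 37 °C, then fixed and photographed. Migrated cells counted manually, inhibition expressed relative to untreated (100%). Three independent experiments, 95% CI.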

MDA-MB-231 [4] = test: Antimetastatic activity against human MDA-MB-231 cells assessed as inhibition of cell migration at 0.5 uM after 24 hrs by wound healing assay; format: functional, cell-based; outline: as §2
Mus musculus [5] = test: Toxicity in nude mouse xenografted with luciferase-labeled human MDA-MB-231 cells assessed as change in body weight at 1 to 5 mg/kg/day, ip administered 1 week prior to tumor implantation measured after 21 days; format: organism-based; parameters: route intraperitoneal; conditions: in vivo, 504 h
MDA-MB-231 [6] = test: Antimetastatic activity against luciferase-labeled human MDA-MB-231 cells xenografted in nude mouse assessed as increase in mouse survival at 1 to 5 mg/kg/day, ip administered 1 week prior to tumor implantation measured after 21 days; format: functional, organism-based
Outline: (§3)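 Nude mice randomized into 3 groups (n = 6) and given DMSO or compound at 1.0 or 5.0 mg/kg/day by intraperitoneal injection. Dosing started one week before tail-vein injection of 1 × 10⁶ firefly luciferase-expressing MDA-MB-231 cells in PBS and continued 21 days. Lung metastasis read by bioluminescence photon flux; survival by Kaplan–Meier analysis.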

MDA-MB-231 [7] = test: Antimetastatic activity against human MDA-MB-231 cells assessed as inhibition of cell migration after 10 to 12 hrs by transwell assay; format: functional, cell-based
Outline: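 MDA-MB-231 cells (5 × 10⁴) in serum-free medium placed in upper chamber, 10% FBS medium below; compound at fixed concentrations in both chambers. Migration approximately 10 h (legend says 12 h). Non-migrated cells swabbed off, migrated cells fixed in paraformaldehyde 1 h, stained 0.1% crystal violet, counted in 7–8 random fields. Three independent experiments, means with 95% confidence intervals.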

MDA-MB-231 [8] = test: Antimetastatic activity against luciferase-labeled human MDA-MB-231 cells xenografted in nude mouse assessed as reduction in development of lung metastasis at 1 to 5 mg/kg/day, ip administered 1 week prior to tumor implantation measured after 21 days by bioluminescence assay; format: functional, organism-based; conditions: TDE = time-dependent effect; outline: as §3
A549 [9] = test: Antitumor activity against human A549 cells xenografted in nude mouse assessed as reduction in tumor volume at 5 to 10 mg/kg/day, ip for 28 days; format: functional, organism-based
MDA-MB-231 [10] = test: Antimetastatic activity against luciferase-labeled human MDA-MB-231 cells xenografted in nude mouse assessed as reduction in photon flux in lungs at 5 mg/kg/day, ip administered 1 week prior to tumor implantation measured after 21 days by bioluminescence assay relative to control; format: functional; parameters: scale not given: the % may be the effect or the level left; conditions: route intraperitoneal; outline: as §3
A549 [11] = test: Cell cycle arrest in human A549 cells assessed as accumulation at G2/M phase at 1 uM by propidium iodide staining-based FACS analysis relative to control; format: functional
MDA-MB-231 [12] = test: Induction of apoptosis in human MDA-MB-231 cells at 0.1 to 1 uM after 48 hrs by annexin V-FITC and propidium iodide staining-based flow cytometric analysis; format: functional, cell-based
Outline: (§4)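 Treatment 48 h. Cells washed with cold PBS, resuspended in binding buffer, stained with Annexin V-FITC/PI 15 min. 10,000 stained cells per sample analyzed by flow cytometry.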

A549 [13] = test: Antitumor activity against human A549 cells xenografted in nude mouse assessed as reduction in tumor weight at 5 to 10 mg/kg/day, ip for 28 days; format: functional, organism-based
Mus musculus [14] = test: Toxicity in nude mouse xenografted with human A549 cells assessed as change in body weight at 5 to 10 mg/kg/day, ip for 28 days; format: organism-based; parameters: route intraperitoneal; conditions: in vivo, 672 h
MDA-MB-231 [15] = test: Cell cycle arrest in human MDA-MB-231 cells assessed as accumulation at G2/M phase at 1 uM by propidium iodide staining-based FACS analysis relative to control; format: functional
A549 [16] = test: Induction of apoptosis in human A549 cells at 0.1 to 1 uM after 48 hrs by annexin V-FITC and propidium iodide staining-based flow cytometric analysis; format: functional, cell-based; outline: as §4
MDA-MB-231 [17] = test: Antimetastatic activity against luciferase-labeled human MDA-MB-231 cells xenografted in ip dosed nude mouse assessed as reduction in development of lung metastasis administered 1 week prior to tumor implantation measured after 21 days by bioluminescence assay; format: functional, organism-based; outline: as §3

SMILES	IC50 (MDA-MB-231 [1]) [µM]	IC50 (A549 [2]) [µM]	further results
COc1ccccc1N1C(=O)CSC1c1cccc(O)c1 (stereo not drawn)	> 50	> 50	–
O=C1CSC(c2cccc(Br)c2)N1c1ccc(O)cc1 (stereo not drawn)	> 50	> 50	–
O=C1CSC(c2cccc(Br)c2)N1c1nccs1 (stereo not drawn)	> 50	> 50	–
COc1ccccc1N1C(=O)CSC1c1cccc(C(=O)NCCc2ccccc2)c1 (stereo not drawn)	> 25	0.96	inhibition (MDA-MB-231 [3]): Active
CNc1ccccc1N1C(=O)CSC1c1cccc(Br)c1 (stereo not drawn)	> 50	22.6	–
O=C1CSC(c2cccc(Br)c2)N1c1ccccc1 (stereo not drawn)	> 50	> 50	–
O=C1CSC(c2cccc(Br)c2)N1c1ncccn1 (stereo not drawn)	> 50	> 50	–
COc1cccc(C2SCC(=O)N2c2ccccc2OC)c1 (stereo not drawn)	> 50	> 50	–
COc1ccccc1N1C(=O)CSC1c1ccc(Br)cc1 (stereo not drawn)	> 50	48.5	–
C=CCN(CC=C)C(=O)c1cccc(C2SCC(=O)N2c2ccccc2OC)c1 (stereo not drawn)	> 50	> 50	–
COc1ccccc1N1C(=O)CSC1c1cccc(C(=O)O)c1 (stereo not drawn)	> 50	> 50	–
COc1ccccc1N1C(=O)CSC1c1ccncc1 (stereo not drawn)	> 50	> 50	–
CCN(CC)C(=O)c1cccc(C2SCC(=O)N2c2ccccc2OC)c1 (stereo not drawn)	> 50	> 50	–
COc1ccccc1N1C(=O)CSC1Cc1ccccc1 (stereo not drawn)	> 50	> 50	–
COc1ccccc1N1C(=O)CSC1c1cccc(C(=O)N2CCCCC2)c1 (stereo not drawn)	> 50	> 50	–
COc1ccccc1N1C(=O)CSC1c1ccc2ccccc2n1 (stereo not drawn)	> 50	> 50	–
COc1ccccc1N1C(=O)CSC1c1cccc(C(=O)Nc2ccccc2)c1 (stereo not drawn)	> 25	> 25	–
COc1ccccc1N1C(=O)CSC1c1cccc(F)c1 (stereo not drawn)	> 50	> 50	–
CN(C)c1ccccc1N1C(=O)CSC1c1cccc(Br)c1 (stereo not drawn)	> 50	37.6	–
O=C1CSC(c2cccc(Br)c2)N1c1cccc([N+](=O)[O-])c1 (stereo not drawn)	> 50	43.7	–
COc1ccccc1N1C(=O)CSC1c1cccc(C(=O)NCc2ccccc2)c1 (stereo not drawn)	> 25	5.06	–
COc1ccccc1N1C(=O)CSC1c1ccccc1Br (stereo not drawn)	> 50	31.5	–
COc1ccccc1N1C(=O)CSC1c1ccccc1 (stereo not drawn)	> 50	> 50	–
COc1ccccc1N1C(=O)CSC1c1cccc(CBr)c1 (stereo not drawn)	> 50	14.4	–
COc1ccccc1N1C(=O)CSC1c1cccs1 (stereo not drawn)	> 50	> 50	–
O=C1CSC(c2cccc(Br)c2)N1CCc1ccccc1 (stereo not drawn)	> 50	20.7	–

Continued by falling IC50 (MDA-MB-231 [1]), values first:

IC50 (MDA-MB-231 [1]) [µM]	IC50 (A549 [2]) [µM]	SMILES	further results
47.5	> 50	COc1cccc(N2C(=O)CSC2c2cccc(Br)c2)c1 (stereo not drawn)	–
43	11.3	COc1ccccc1N1C(=O)CSC1c1cccc([N+](=O)[O-])c1 (stereo not drawn)	–
32.6	13.7	O=C1CSC(c2cccc(Br)c2)N1c1ccccc1O (stereo not drawn)	–
27	9.95	O=C1CSC(c2cccc(Br)c2)N1c1cc(Cl)ccc1O (stereo not drawn)	inhibition (MDA-MB-231 [4]): inactive
23.1	0.29	COC(=O)c1cccc(C2SCC(=O)N2c2ccccc2OC)c1 (stereo not drawn)	–
18	8.98	CCOc1ccc(N2C(=O)CSC2c2cccc(Br)c2)cc1 (stereo not drawn)	–
17.7	37.1	O=C1CSC(c2cccc(Br)c2)N1c1cccc(O)c1 (stereo not drawn)	–
17.1	14.8	COc1ccc(N2C(=O)CSC2c2cccc(Br)c2)c(OC)c1 (stereo not drawn)	–
13.9	8.52	COc1ccccc1N1C(=O)CSC1c1cccc(C(=O)NCCc2ccccc2Br)c1 (stereo not drawn)	–
13.9	8.18	COc1ccccc1N1C(=O)CSC1c1cccc(Cl)c1 (stereo not drawn)	–
12.3	31.6	COc1ccccc1N1C(=O)CSC1c1cccc(C(=O)NCCCc2ccccc2)c1 (stereo not drawn)	–
4.52	1.87	COc1ccccc1N1C(=O)CSC1c1cccc(Br)c1 (stereo not drawn)	–
1.77	0.72	COc1ccccc1N1C(=O)CSC1c1cccc(C(=O)NCCc2ccc(O)cc2)c1 (stereo not drawn)	inhibition (MDA-MB-231 [3]): Active
1.36	0.47	COc1ccccc1N1C(=O)CSC1c1cccc(C(=O)NCCc2ccc(F)cc2)c1 (stereo not drawn)	–
0.23	0.21	COc1ccccc1N1C(=O)CSC1c1cccc(C(=O)NCCc2ccc(Br)cc2)c1 (stereo not drawn)	Activity (Mus musculus [5]): Toxic; IC50 (MDA-MB-231 [3]): < 0.05 µM; Activity (MDA-MB-231 [6]): Active; IC50 (MDA-MB-231 [7]): 0.01 µM; inhibition (MDA-MB-231 [7]): Dose-dependent effect; Activity (MDA-MB-231 [8]): tde; Activity (A549 [9]): Active; Activity (MDA-MB-231 [10]): 96.5%; Activity (A549 [11]): 42.4%; Activity (MDA-MB-231 [12]): inactive; Activity (A549 [13]): Active; Activity (Mus musculus [14]): Non-toxic; Activity (MDA-MB-231 [15]): 48.34%; Activity (A549 [16]): inactive; Activity (MDA-MB-231 [17]): Dose-dependent effect
0.18	0.16	COc1ccccc1N1C(=O)CSC1c1cccc(C(=O)NCCc2ccc(Cl)cc2)c1 (stereo not drawn)	IC50 (MDA-MB-231 [3]): < 0.05 µM; IC50 (MDA-MB-231 [7]): 0.01 µM; inhibition (MDA-MB-231 [7]): Dose-dependent effect
0.05	0.13	COc1ccc(CCNC(=O)c2cccc(C3SCC(=O)N3c3ccccc3OC)c2)cc1 (stereo not drawn)	inhibition (MDA-MB-231 [3]): Active
